Laboratory results reported in ChEMBL document CHEMBL4219151, “Piperidinyl Ureas Chemically Control Defective in Cullin Neddylation 1 (DCN1)-Mediated Cullin Neddylation” (J Med Chem, 2018).
In brackets after ≈: the same amount, converted by molar mass. Activity calls are given as the source filed them. The calls are words filed in the database; no cut-off is given here.

Legend:
[1] = Solubility of the compound at pH 7.4 after 18 hrs by UV-spectroscopy; assay type: physicochemical; conditions: buffer
How it was run: (§1)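 Measured in triplicate within at least one experiment; values reported as mean ± standard deviation.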

[2] = Permeability of the compound at 10 uM by PAMPA; assay type: ADME; conditions: for Papp at 10 µM: PAMPA, read-out: permeability; for permeability: pampa, 10 µM; how it was run: as §1
DCN1-like protein 1 [3] = biological target: T1, DCN1-like protein 1 (Homo sapiens, UniProt Q96GG9)
DCN1-like protein 1 [4] = biological target: T1, DCN1-like protein 1; assay: Inhibition of human DCN1-mediated cullin neddylation assessed as reduction in transfer of fluorescein-5-maleimide-tagged NEDD8 from N-terminally acetylated human UBE2M to CUL2-CTD measured for 10 sec by pulse-chase assay
BJ = assay: Growth inhibition of human BJ cells; assay type: cell-based
How it was run: (§2)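 In vitro monolayer proliferation assay in BJ cells (normal fibroblasts lacking DCN1 amplification) and HCC95 cells (squamous cell carcinoma line carrying DCN1 amplification). EC50 is reported as mean ± standard deviation from at least one experiment run in triplicate. A ">" value means less than 50% growth inhibition at the highest concentration tested.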

HCC95 = assay: Growth inhibition of human HCC95 cells; assay type: functional, cell-based; how it was run: as §2
Homo sapiens = organism: Homo sapiens; assay: Inhibition of human RBX1-catalyzed CUL2(CTD) neddylation assessed as reduction in transfer of N-terminal cys-tagged NEDD8 from UBE2M to CUL2-CTD at 12.5 uM measured up to 6 mins by pulse-chase assay
How it was run: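 In vitro pulse-chase monitoring NEDD8 transfer from UBE2M to the CUL2 C-terminal domain, stimulated by DCN1 together with RBX1. The CUL2 domain stands in for cullins 1-5. The assay is a variation of a previously published pulse-chase format, also run against each of the five DCN family members.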

DCN1-like protein 1 [5] = biological target: T1, DCN1-like protein 1; assay: Binding affinity biotinylated human GST-tagged DCN1 by ITC method

T1 sequence (Q96GG9 whole entry): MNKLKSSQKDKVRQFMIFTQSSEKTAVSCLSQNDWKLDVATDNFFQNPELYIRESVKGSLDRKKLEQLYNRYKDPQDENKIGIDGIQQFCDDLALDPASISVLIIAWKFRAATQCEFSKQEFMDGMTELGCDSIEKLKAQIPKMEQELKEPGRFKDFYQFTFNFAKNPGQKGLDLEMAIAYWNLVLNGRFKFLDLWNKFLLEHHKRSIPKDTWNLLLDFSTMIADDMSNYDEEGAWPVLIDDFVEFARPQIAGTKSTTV

Compound	solubility at 18 h [1] [µM]	Papp at 10 µM [2] [×10⁻⁶ cm/s]	IC50 (DCN1-like protein 1 [3]) [µM]	further results
CCCC(=O)N1CCC(N(Cc2ccccc2)C(=O)Nc2cccc(C(F)(F)F)c2)CC1	< 0.1	> 2200	–	–
O=C(Nc1cccc(C(F)(F)F)c1)N(Cc1ccccc1)C1CCNCC1	71 (≈ 26.8 µg/mL)	> 2200	21	–
CSc1cccc(NC(=O)NC2CCN(Cc3ccccc3)CC2)c1	–	–	> 67	–
O=C(Nc1cccc(C(F)(F)F)c1)NC1CCN(Cc2ccc(F)cc2)CC1	19 (≈ 7.51 µg/mL)	> 2200	14	–
Cc1ccc(NC(=O)NC2CCN(Cc3ccccc3)CC2)cc1Cl	2.4 (≈ 0.859 µg/mL)	> 2200	> 67	–
CCOc1cc(CN2CCC(N(Cc3ccccc3)C(=O)Nc3cccc(C(F)(F)F)c3)CC2)cc(Cl)c1O	0.4 (≈ 0.225 µg/mL)	110	–	–
O=C(Nc1ccccc1)NC1CCN(Cc2ccccc2)CC1	68 (≈ 21 µg/mL)	–	> 67	permeability [2]: 1400 ×10⁻⁶ cm/s
O=C(Nc1cccc(C(F)(F)F)c1)NC1CCN(Cc2ccccc2F)CC1	44 (≈ 17.4 µg/mL)	–	13	permeability [2]: 1500 ×10⁻⁶ cm/s
O=C(Nc1cccc(C(F)(F)F)c1)N(Cc1ccccc1)C1CCN(Cc2ccc3c(c2)OCO3)CC1	< 0.1	> 2200	12	–
CC(=O)O[C@H]1CN(Cc2ccccc2)CC[C@@H]1NC(=O)Nc1cccc(C(F)(F)F)c1	–	–	12	–
O=C(Nc1cccc(C(F)(F)F)c1)NC1CCN(Cc2cccc(F)c2)CC1	50 (≈ 19.8 µg/mL)	> 2200	16	–
CCCN1CCC(N(Cc2cc(F)cc(C(F)(F)F)c2)C(=O)Nc2cccc(C(F)(F)F)c2)CC1	37 (≈ 18.7 µg/mL)	> 2200	1	EC50 (DCN1-like protein 1 [4]): 0.18 µM; EC50 (BJ): > 23 µM; EC50 (HCC95): 21 µM; inhibition (Homo sapiens): inactive
O=C(Nc1cccc(C(F)(F)F)c1)N(Cc1ccccc1)C1CCN(Cc2ccc3c(c2)OCCO3)CC1	1 (≈ 0.526 µg/mL)	> 2200	0.36	–
CCCCCN1CCC(N(Cc2ccccc2)C(=O)Nc2cccc(C(F)(F)F)c2)CC1	58 (≈ 26 µg/mL)	–	0.66	permeability [2]: 1400 ×10⁻⁶ cm/s
O=C(Nc1cccc(C(F)(F)F)c1)NC1CCN(Cc2ccccc2)CC1	32 (≈ 12.1 µg/mL)	670	–	EC50 (BJ): > 24 µM; EC50 (HCC95): > 32 µM
CCCN1CCC(N(CC2CCCCC2)C(=O)Nc2cccc(C(F)(F)F)c2)CC1	90 (≈ 38.3 µg/mL)	> 2200	2.4	–
O=C(Nc1cccc(CN2CCOCC2)c1)NC1CCN(Cc2ccccc2)CC1	75 (≈ 30.6 µg/mL)	220	> 67	–
CCCN1CCC(N(Cc2cccnc2)C(=O)Nc2cccc(C(F)(F)F)c2)CC1	< 0.1	–	–	permeability [2]: 1300 ×10⁻⁶ cm/s; EC50 (BJ): > 23 µM; EC50 (HCC95): > 23 µM
O=C(Nc1cccc(C(F)(F)F)c1)NC1CCN(Cc2cccc(Cl)c2)CC1	0.7 (≈ 0.288 µg/mL)	–	–	permeability [2]: 1700 ×10⁻⁶ cm/s

Compound	solubility at 18 h [1] [µM]	Papp at 10 µM [2] [×10⁻⁶ cm/s]	IC50 (DCN1-like protein 1 [3]) [µM]	further results
O=C(Nc1cccc(C(F)(F)F)c1)N(Cc1ccccc1)C1CCN(CC2CCCCC2)CC1	1.2 (≈ 0.568 µg/mL)	< 1	0.62	–
CCCN1CCC(N(Cc2ccncc2)C(=O)Nc2cccc(C(F)(F)F)c2)CC1	85 (≈ 35.7 µg/mL)	700	–	–
Cc1cccc(NC(=O)NC2CCN(Cc3ccccc3)CC2)c1	–	–	44	–
O=C(Nc1cccc(C(F)(F)F)c1)N(Cc1ccccc1)C1CCN(Cc2ccccc2)CC1	11 (≈ 5.14 µg/mL)	300	–	–
O=C(Nc1cccc(C(F)(F)F)c1)N(Cc1ccccc1)C1CCN(Cc2cc[nH]n2)CC1	54 (≈ 24.7 µg/mL)	> 2200	2.4	–
O=C(Nc1ccc2c(c1)OCO2)NC1CCN(Cc2ccccc2)CC1	–	–	> 67	–
Cc1ccc(CN2CCC(NC(=O)Nc3cccc(C(F)(F)F)c3)CC2)cc1	14 (≈ 5.48 µg/mL)	> 2200	–	–
CC(C)CCN1CCC(N(Cc2ccccc2)C(=O)Nc2cccc(C(F)(F)F)c2)CC1	60 (≈ 26.9 µg/mL)	> 2200	0.79	–
CCCN1CCC(N(Cc2ccccc2)C(=O)Nc2cccc(C(F)(F)F)c2)CC1	39 (≈ 16.4 µg/mL)	–	0.82	permeability [2]: 1800 ×10⁻⁶ cm/s; Kd (DCN1-like protein 1 [5]): 0.86 µM; EC50 (DCN1-like protein 1 [4]): 0.4 µM; EC50 (BJ): > 23 µM; EC50 (HCC95): > 40 µM
O=C(Nc1cccc(C(F)(F)F)c1)NC1CCN(Cc2ccccc2Cl)CC1	0.3 (≈ 0.124 µg/mL)	830	28	–
O=C(Nc1cccc(C(F)(F)F)c1)NC1CCN(C(=O)c2ccccc2)CC1	2.8 (≈ 1.1 µg/mL)	910	> 67	–
CCCN1CCC(N(CCC)C(=O)Nc2cccc(C(F)(F)F)c2)CC1	61 (≈ 22.7 µg/mL)	–	10	permeability [2]: 1600 ×10⁻⁶ cm/s
Cc1cccc(CN2CCC(NC(=O)Nc3cccc(C(F)(F)F)c3)CC2)c1	35 (≈ 13.7 µg/mL)	> 2200	6.6	–
CCCN1CCC(N(CC(C)C)C(=O)Nc2cccc(C(F)(F)F)c2)CC1	96 (≈ 37 µg/mL)	–	5.8	permeability [2]: 1900 ×10⁻⁶ cm/s
COc1cccc(NC(=O)NC2CCN(Cc3ccccc3)CC2)c1	–	–	> 67	–
CCCN1CCC(N(Cc2ccco2)C(=O)Nc2cccc(C(F)(F)F)c2)CC1	69 (≈ 28.3 µg/mL)	> 2200	0.75	Kd (DCN1-like protein 1 [5]): 0.7 µM; EC50 (DCN1-like protein 1 [4]): 0.57 µM; EC50 (BJ): > 23 µM; EC50 (HCC95): > 23 µM
CCCCN(C(=O)Nc1cccc(C(F)(F)F)c1)C1CCN(CCC)CC1	70 (≈ 27 µg/mL)	> 2200	1.4	–
O=C(Nc1cccc(-n2cccc2)c1)NC1CCN(Cc2ccccc2)CC1	1 (≈ 0.374 µg/mL)	930	> 67	–
CC(C)(C)CN1CCC(N(Cc2ccccc2)C(=O)Nc2cccc(C(F)(F)F)c2)CC1	–	–	0.96	–

Compound	solubility at 18 h [1] [µM]	Papp at 10 µM [2] [×10⁻⁶ cm/s]	IC50 (DCN1-like protein 1 [3]) [µM]	further results
CC(C)(C)N1CCC(N(Cc2ccc3c(c2)OCO3)C(=O)Nc2cccc(C(F)(F)F)c2)CC1	75 (≈ 35.8 µg/mL)	> 2200	0.31	EC50 (DCN1-like protein 1 [4]): 0.37 µM; EC50 (BJ): > 40 µM; EC50 (HCC95): > 40 µM; inhibition (Homo sapiens): inactive
Cn1nccc1-c1cccc(NC(=O)NC2CCN(Cc3ccccc3)CC2)c1	78 (≈ 30.4 µg/mL)	> 2200	> 67	–
O=C(Nc1cccc(C(F)(F)F)c1)N(Cc1ccccc1)C1CCN(CC2CCCC2)CC1	48 (≈ 22.1 µg/mL)	990	0.37	–
O=C(Nc1cccc(C(F)(F)F)c1)N(Cc1ccccc1)C1CCN(Cc2cccnc2)CC1	30 (≈ 14.1 µg/mL)	> 2200	20	–
O=C(Nc1cccc(I)c1)NC1CCN(Cc2ccccc2)CC1	–	–	> 67	–
CCCCS(=O)(=O)N1CCC(N(Cc2ccccc2)C(=O)Nc2cccc(C(F)(F)F)c2)CC1	1 (≈ 0.498 µg/mL)	< 1	–	–
O=C(Nc1cccc(C(F)(F)F)c1)N(Cc1ccccc1)C1CCN(CCC(F)(F)F)CC1	2.3 (≈ 1.09 µg/mL)	440	23	–
O=C(Nc1cccc(C(F)(F)F)c1)N(Cc1ccccc1)C1CCN(Cc2ccc(F)cc2)CC1	0.9 (≈ 0.437 µg/mL)	> 2200	10	–
CCCS(=O)(=O)N1CCC(N(Cc2ccccc2)C(=O)Nc2cccc(C(F)(F)F)c2)CC1	0.5 (≈ 0.242 µg/mL)	< 1	0.74	–
O=C(Nc1cccc(C(F)(F)F)c1)NC1CCN(Cc2ccc(Cl)cc2)CC1	0.8 (≈ 0.329 µg/mL)	–	25	permeability [2]: 1300 ×10⁻⁶ cm/s
CCCCN1CCC(N(Cc2ccc3c(c2)OCO3)C(=O)Nc2cccc(C(F)(F)F)c2)CC1	71 (≈ 33.9 µg/mL)	> 2200	0.36	EC50 (DCN1-like protein 1 [4]): 0.11 µM; EC50 (BJ): > 40 µM; EC50 (HCC95): 46 µM
O=C(Nc1cccc(C(F)(F)F)c1)N(Cc1ccccc1)C1CCN(CC2CC2)CC1	75 (≈ 32.4 µg/mL)	> 2200	0.21	–
CC(C)(C)CCN1CCC(N(Cc2ccccc2)C(=O)Nc2cccc(C(F)(F)F)c2)CC1	5.8 (≈ 2.68 µg/mL)	> 2200	0.17	–
O=C(Nc1cccc(C(F)(F)F)c1)N(Cc1ccccc1)C1CCN(Cc2nccs2)CC1	6.3 (≈ 2.99 µg/mL)	310	–	–
CCCN1CCC(N(CCC(C)C)C(=O)Nc2cccc(C(F)(F)F)c2)CC1	61 (≈ 24.4 µg/mL)	–	2.7	permeability [2]: 1500 ×10⁻⁶ cm/s
Cc1ccccc1CN1CCC(NC(=O)Nc2cccc(C(F)(F)F)c2)CC1	44 (≈ 17.2 µg/mL)	–	4	permeability [2]: 1200 ×10⁻⁶ cm/s
CCCN1CCC(N(CCOC)C(=O)Nc2cccc(C(F)(F)F)c2)CC1	64 (≈ 24.8 µg/mL)	–	21	permeability [2]: 1600 ×10⁻⁶ cm/s
CCCN1CCC(N(Cc2ccc3c(c2)OCO3)C(=O)Nc2cccc(C(F)(F)F)c2)CC1	66 (≈ 30.6 µg/mL)	> 2200	–	EC50 (BJ): > 23 µM; EC50 (HCC95): > 40 µM
O=C(Nc1cccc(C(F)(F)F)c1)N(Cc1ccccc1)C1CCN(Cc2c[nH]cn2)CC1	110 (≈ 50.3 µg/mL)	50	5.9	–
